What all share (format): ADME, Oryctolagus cuniculus
Series [1] deals with T1, Cytochrome P450 2C19 (Homo sapiens, UniProt P33261). Put plainly: (§1) Extent of complex formation with 30 uM compound. The following applies: rabbit.
In series [2] the target is T1, Cytochrome P450 2C19. Put plainly: Percent inhibition of formation of metabolic intermediate complex between Cytochrome P450 and compound 1a (30 uM) initially, on pre-incubation with compound concentration of 5 uM. The following applies: rabbit, probe compound 1a (30 uM). In short, it runs like this: (§2)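 Inverse cross-inhibition in NADPH-supplemented rabbit liver microsomes at 37 °C. Preincubation with racemic hydroxylamine at 0–30 μM, monitoring 457-nm complex formation. The amine was then added at 30 μM, or racemic hydroxylamine at 30 μM. Initial rate and plateau extent were taken from ΔA457–500 nm tracings. Percent inhibition is relative to incubation in fresh microsomes.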

In series [3] the target is T1, Cytochrome P450 2C19. The description is as §1. To be noted: rabbit. This is another data set of the same source.
The target in series [4] is T1, Cytochrome P450 2C19. The series is described as §1. The following applies: rabbit. The source holds these as a separate data set.
The target in series [5] is T1, Cytochrome P450 2C19. The experiment in a line: (§3) Initial rate of complex formation with 30 uM compound. The following applies: rabbit.
The target of series [6] is T1, Cytochrome P450 2C19. The experiment in a line: Percent inhibition of formation of metabolic intermediate complex between Cytochrome P450 and compound 1a (30 uM) on extent, following incubation at compound concentration of 0 uM. To be noted: rabbit, probe compound 1a (30 uM). In short, it runs like this:
(§4)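 Hepatic microsomes came from male Dutch rabbits, fasted 24 h. They were diluted to 2 mg protein/mL in 50 mM Tris-Cl with 150 mM KCl, 10 mM MgSO4 and 0.1 mM EDTA, with NADPH added, at 37 °C. Microsomes were preincubated with racemic hydroxylamine 2, then 30 µM 1a or 30 µM racemic 2 was added. Complex formation was followed as ΔA457–500 nm, and inhibition of rate and extent (plateau) was calculated.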

Series [7] has as its target T1, Cytochrome P450 2C19. Put plainly: Percent inhibition of formation of metabolic intermediate complex between Cytochrome P450 and compound 1a (30 uM) initially, following incubation at compound concentration of 15 uM. To be noted: rabbit, probe compound 1a (30 uM). In outline:
as §2

Series [8] has as its target T1, Cytochrome P450 2C19. The experiment in a line: Percent inhibition of formation of metabolic intermediate complex between Cytochrome P450 and compound 1a (30 uM) on extent, on pre-incubation with compound concentration of 0 uM. To be noted: rabbit, probe compound 1a (30 uM). In short, it runs like this: as §4
Series [9] concerns the target T1, Cytochrome P450 2C19. Put plainly: Extent of complex formation without compound. To be noted: rabbit. In short, it runs like this: as §2
Series [10] deals with T1, Cytochrome P450 2C19. Put plainly: Percent inhibition of formation of metabolic intermediate complex between Cytochrome P450 and compound 1a (30 uM) on extent, following incubation at compound concentration of 20 uM. The following applies: rabbit, probe compound 1a (30 uM).
Series [11] deals with T1, Cytochrome P450 2C19. The experiment in a line: (§5) Extent of complex formation with 20 uM compound. The following applies: rabbit.
The target in series [12] is T1, Cytochrome P450 2C19. The experiment in a line: Extent of complex formation with 5 uM compound. The following applies: rabbit.
Series [13] addresses T1, Cytochrome P450 2C19. Put plainly: (§6) Percent inhibition of formation of metabolic intermediate complex between Cytochrome P450 and compound 1a (30 uM) initially, following incubation at compound concentration of 30 uM. The following applies: rabbit, probe compound 1a (30 uM). In short, it runs like this:
as §2

Series [14] concerns the target T1, Cytochrome P450 2C19. The series is described as §6. To be noted: rabbit, probe compound 1a (30 uM). In short, it runs like this:
as §2
This is another data set of the same source.

The target in series [15] is T1, Cytochrome P450 2C19. The description is as §5. The following applies: rabbit. This is another data set of the same source.
Series [16] deals with T1, Cytochrome P450 2C19. The experiment in a line: Percent inhibition of formation of metabolic intermediate complex between Cytochrome P450 and compound 1a (30 uM) initially, following incubation at compound concentration of 20 uM. The following applies: rabbit, probe compound 1a (30 uM).
Series [17] deals with T1, Cytochrome P450 2C19. Put plainly: Percent inhibition of formation of metabolic intermediate complex between Cytochrome P450 and compound 1b (30 uM) on extent, following incubation at compound concentration of 20 uM. To be noted: rabbit, probe compound 1b (30 uM). In outline:
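Rabbit liver microsomes (2 mg protein/mL; Tris-Cl/KCl/MgSO4 buffer, 0.1 mM EDTA) plus NADPH, at 37 °C, were preincubated with racemic or enantiomeric amine 1. The 457-nm complex was monitored until it plateaued (6–8 min), then racemic hydroxylamine 2 was added. Initial rate and plateau extent of complex formation came from dual-wavelength ΔA457–500 nm versus time tracings.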

The target in series [18] is T1, Cytochrome P450 2C19. Put plainly: Percent inhibition of formation of metabolic intermediate complex between Cytochrome P450 and compound 1a (30 uM) on extent, on pre-incubation with compound concentration of 15 uM. The following applies: rabbit, probe compound 1a (30 uM). In short, it runs like this:
as §4

For series [19], the target named is T1, Cytochrome P450 2C19. The description is as §3. To be noted: rabbit. This is another data set of the same source.
Series [20] has as its target T1, Cytochrome P450 2C19. The experiment in a line: Initial rate of complex formation with 15 uM compound. The following applies: rabbit.
In series [21] the target is T1, Cytochrome P450 2C19. Put plainly: Percent inhibition of formation of metabolic intermediate complex between Cytochrome P450 and compound 1a (30 uM) on extent, following incubation at compound concentration of 30 uM. To be noted: rabbit.
In series [22] the target is T1, Cytochrome P450 2C19. The description is as §3. The following applies: rabbit. This is another data set of the same source.

Structures are written as SMILES. Values joined by “and” are separate entries in the source; they are usually repeats but may differ in a detail not shown here. Equal values may be shown once.

T1 sequence (P33261 whole entry): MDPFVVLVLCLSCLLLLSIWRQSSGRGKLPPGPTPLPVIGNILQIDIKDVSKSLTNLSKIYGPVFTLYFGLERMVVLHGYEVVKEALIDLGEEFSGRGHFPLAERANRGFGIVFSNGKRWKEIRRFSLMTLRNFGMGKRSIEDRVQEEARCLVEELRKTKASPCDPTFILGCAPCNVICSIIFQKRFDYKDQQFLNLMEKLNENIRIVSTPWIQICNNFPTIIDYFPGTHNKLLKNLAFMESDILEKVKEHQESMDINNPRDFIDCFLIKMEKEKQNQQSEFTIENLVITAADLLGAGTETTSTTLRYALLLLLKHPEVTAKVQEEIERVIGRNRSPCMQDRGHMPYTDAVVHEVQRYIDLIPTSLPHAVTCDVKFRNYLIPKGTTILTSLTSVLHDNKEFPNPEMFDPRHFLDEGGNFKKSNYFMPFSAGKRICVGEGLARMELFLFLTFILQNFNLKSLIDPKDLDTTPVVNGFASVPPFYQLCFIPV

`COc1cc(C[C@@H](C)NO)c(OC)cc1C.COc1cc(C[C@H](C)NO)c(OC)cc1C`: the Complex_formation was 27 deltaA.10^4nmol-1 on Cytochrome P450 2C19 [1]; 51 deltaA.10^4nmol-1 at Cytochrome P450 2C19 [3]; 30 deltaA.10^4nmol-1 at Cytochrome P450 2C19 [4]; 76 deltaA.10^4nmol-1 and 95 deltaA.10^4nmol-1 on Cytochrome P450 2C19 [9]; 85 deltaA.10^4nmol-1 at Cytochrome P450 2C19 [11]; 43 deltaA.10^4nmol-1 and 85 deltaA.10^4nmol-1 at Cytochrome P450 2C19 [12]. Also, the Complex_formation on Cytochrome P450 2C19 [15] is 109 deltaA.10^4nmol-1. Further, the inhibition at 5 µM on Cytochrome P450 2C19 [2] was 80%. Also, the Initial_rate on Cytochrome P450 2C19 [5] is 5.5 deltaA.10^4nmol-1.min-1; at Cytochrome P450 2C19 [19] it was 12.4 deltaA.10^4nmol-1.min-1; on Cytochrome P450 2C19 [20], 131 deltaA.10^4nmol-1.min-1; on Cytochrome P450 2C19 [22], 177 deltaA.10^4nmol-1.min-1 and 176 deltaA.10^4nmol-1.min-1. Also, the results for the inhibition at 0 uM at Cytochrome P450 2C19 [6] and on Cytochrome P450 2C19 [8] were 30% and 0%, respectively. Besides, the inhibition at 15 µM on Cytochrome P450 2C19 [7] was 51%; on Cytochrome P450 2C19 [18] it was 100%. Besides, the inhibition at 20 µM came out at 27% at Cytochrome P450 2C19 [10], 29% at Cytochrome P450 2C19 [16] and 13% against Cytochrome P450 2C19 [17]. Moreover, the inhibition at 30 µM is 74% at Cytochrome P450 2C19 [13], 72% at Cytochrome P450 2C19 [14] and 73% on Cytochrome P450 2C19 [21] (probe compound 1a (30 uM)). The molecule also gave an Inhibition at Cytochrome P450 2C19 [21] (30 µM) of 66%.

One may read the inhibition as the drop in the measured response relative to a control, in per cent. What is called Inhibition is the percentage by which the read-out fell short of the control.

(Values after ChEMBL document CHEMBL1121797, “Studies on chiral interactions of 1-(2,5-dimethoxy-4-methylphenyl)-2-aminopropane and the corresponding N-hydroxy metabolites with cytochrome P-450” (J Med Chem, 1981).)
